Test results reported in paper PMC2973230 (Biochemical Journal, 2010).

Tests used:
[1] = target: T1, OgOGA (Oceanicola granulosus OGA) (Oceanicola granulosus, UniProt Q2CEE3); experiment: Enzymatic deglycosylation of glycopeptide monitored by LC-MS; format: biochemical; conditions: detected by LC-MS; 785 Da to 582 Da
How it was run: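 OgOGA expressed in E. coli as a GST fusion from a gene cloned from genomic DNA, then purified by affinity, anion-exchange and size-exclusion chromatography. Glycopeptide loss of GlcNAc followed by LC–MS: reversed-phase C18 HPLC with diode-array UV detection, coupled to a high-resolution TOF mass spectrometer.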

[2] = target: T1, OgOGA (Oceanicola granulosus OGA); experiment: Inhibition of OgOGA by OGA inhibitors, 4MU-GlcNAc substrate; format: biochemical
How it was run: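 OgOGA was a GST fusion expressed in E. coli and purified by affinity, anion-exchange and size-exclusion steps. Activity was measured in 25 mM Tris/HCl pH 7.5 with 0.1 mg/ml BSA and 2% DMSO at 37 °C. 4MU-GlcNAc was used at its Km for 20 min, with fluorescence read at ex 360/em 460 nm. Run in triplicate.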

T1 sequence (Q2CEE3 whole entry, the tested form may be a part): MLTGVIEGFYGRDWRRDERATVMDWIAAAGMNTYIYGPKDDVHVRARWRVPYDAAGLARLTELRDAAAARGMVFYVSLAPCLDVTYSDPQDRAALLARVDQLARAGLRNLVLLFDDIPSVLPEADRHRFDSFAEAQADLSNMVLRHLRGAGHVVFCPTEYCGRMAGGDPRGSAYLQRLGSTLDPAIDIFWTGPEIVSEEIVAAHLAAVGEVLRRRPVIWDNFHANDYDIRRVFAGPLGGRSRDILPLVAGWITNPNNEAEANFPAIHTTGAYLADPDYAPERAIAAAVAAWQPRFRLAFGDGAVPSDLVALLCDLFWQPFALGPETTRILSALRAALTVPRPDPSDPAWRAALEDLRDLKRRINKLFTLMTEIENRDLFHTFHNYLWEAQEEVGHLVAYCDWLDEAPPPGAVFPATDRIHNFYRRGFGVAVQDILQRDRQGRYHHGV

Deglycosylation of glycopeptide by OgOGA [1] | IC50 [2] [µM] | Compound
quantitatively deglycosylate |  | Ac-VAHS(-β-O-GlcNAc)GA-NH2
 | 11 | CC(=O)N[C@H]1/C(=N/OC(=O)Nc2ccccc2)O[C@H](CO)[C@@H](O)[C@@H]1O [PUGNAc, O-(2-acetamido-2-deoxy-D-glucopyranosylidene)amino-N-phenylcarbamate]
